Reference: ChEMBL document CHEMBL1125138, “1,3-Dialkyl-3-acyltriazenes, a novel class of antineoplastic alkylating agents” (J Med Chem, 1990)

Tests used:
A498 = experiment: Evaluated for the inhibitory concentration required to cause growth inhibition of A498Rem- renal cell line using the MTT Cytotoxicity Assay; format: functional, cell-based; settings: Homo sapiens
Summary of the method: (§1)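 MTT microculture tetrazolium growth assay on human cell lines and normal fibroblasts. Cells seeded at 1000 cells/well, with compound added 24 h after plating. Cultures then incubated a further 6 days at 37 °C before MTT read-out of growth versus untreated cells.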

A-427 = experiment: Evaluated for the inhibitory concentration required to cause growth inhibition of A427Mer- cell line of lung using the MTT Cytotoxicity Assay; format: functional, cell-based; settings: Homo sapiens; summary of the method: as §1
A704 = experiment: Evaluated for the inhibitory concentration required to cause growth inhibition of A704Rem- renal cell line using the MTT Cytotoxicity Assay; format: functional, cell-based; settings: Homo sapiens; summary of the method: as §1
A673 = experiment: Evaluated for the inhibitory concentration required to cause growth inhibition of A673Mer+ sarcoma cell line using the MTT Cytotoxicity Assay; format: functional, cell-based; settings: Homo sapiens; summary of the method: as §1
A 172 = experiment: Evaluated for the inhibitory concentration required to cause growth inhibition of A172Mer- cell line of central nervous system (CNS) using the MTT Cytotoxicity Assay; format: functional, cell-based; settings: Homo sapiens; summary of the method: as §1
CCD 19Lu = experiment: Evaluated for the inhibitory concentration required to cause growth inhibition of CCD-19Lu fibroblasts cell line using the MTT Cytotoxicity Assay; format: functional, cell-based; settings: Homo sapiens; summary of the method: as §1
DOD-1 = experiment: Evaluated for the inhibitory concentration required to cause growth inhibition of DOD-1 breast cell line using the MTT Cytotoxicity Assay; format: functional, cell-based; settings: Homo sapiens; summary of the method: as §1
NCI-H460 = experiment: Evaluated for the inhibitory concentration required to cause growth inhibition of H460 cell line of lung using the Microculture Tetrazolium (MTT) Cytotoxicity Assay; format: functional, cell-based; settings: Homo sapiens; summary of the method: as §1
NCI-H358 = experiment: Evaluated for the inhibitory concentration required to cause growth inhibition of H358M cell line of lung using the Microculture Tetrazolium (MTT) Cytotoxicity Assay; format: functional, cell-based; settings: Homo sapiens; summary of the method: as §1
NCI-H125 = experiment: Evaluated for the inhibitory concentration required to cause growth inhibition of H125 cell line of lung using the Microculture Tetrazolium (MTT) Cytotoxicity Assay; format: functional, cell-based; settings: Homo sapiens; summary of the method: as §1
NCI-H322M = experiment: Evaluated for the inhibitory concentration required to cause growth inhibition of H322M cell line of lung using the Microculture Tetrazolium (MTT) Cytotoxicity Assay; format: functional, cell-based; settings: Homo sapiens; summary of the method: as §1
NCI-H23 = experiment: Evaluated for the inhibitory concentration required to cause growth inhibition of H23 cell line of lung using the Microculture Tetrazolium (MTT) Cytotoxicity Assay; format: functional, cell-based; settings: Homo sapiens; summary of the method: as §1
[1] = Evaluated in vivo for antineoplastic activity against LOX melanoma amelanotic tumor xenograft in nude mice after administering intra peritoneally 3 injections at a dose of 100 mg/kg; format: functional, Homo sapiens
Summary of the method: (§2)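 Nude mice bearing tumor xenografts, run through the NCI Developmental Therapeutics Program. Compound given ip as three injections at 4-day intervals for MX-1 mammary, LX-1 lung and LOX melanoma. Activity read out as % T/C.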

[2] = Evaluated in vivo for antineoplastic activity against LOX melanoma amelanotic tumor xenograft in nude mice after administering intra peritoneally 3 injections at a dose of 400 mg/kg; format: functional, Homo sapiens; summary of the method: as §2
[3] = Evaluated in vivo for antineoplastic activity against LOX melanoma amelanotic tumor xenograft in nude mice after administering intra peritoneally 3 injections at a dose of 800 mg/kg; format: functional, Homo sapiens; summary of the method: as §2
LOX IMVI = experiment: Evaluated for the inhibitory concentration required to cause growth inhibition of LOX melanoma cell line using the MTT Cytotoxicity Assay; format: functional, cell-based; settings: Homo sapiens; summary of the method: as §1
[4] = Evaluated in vivo for antineoplastic activity against LX-1 Lung small cell carcinoma tumor xenograft in nude mice after administering intra peritoneally 3 injections at a dose of 200 mg/kg; format: functional, Homo sapiens; summary of the method: as §2
MCF7 = experiment: Evaluated for the inhibitory concentration required to cause growth inhibition of MCF-7 breast cell line using the MTT Cytotoxicity Assay; format: functional, cell-based; settings: Homo sapiens; summary of the method: as §1
[5] = system: MAR BEL fibroblasts cell line; experiment: Evaluated for the inhibitory concentration required to cause growth inhibition of MAR BEL fibroblasts cell line using the MTT Cytotoxicity Assay; format: functional, cell-based; settings: Homo sapiens; summary of the method: as §1
[6] = Evaluated in vivo for antineoplastic activity against LX-1 Lung small cell carcinoma tumor xenograft in nude mice after administering intra peritoneally 3 injections at a dose of 100 mg/kg; format: functional, Homo sapiens; summary of the method: as §2
NCI/ADR-RES = experiment: Evaluated for the inhibitory concentration required to cause growth inhibition of MCF-7ADR breast cell line using the MTT Cytotoxicity Assay; format: functional, cell-based; settings: Homo sapiens; summary of the method: as §1
MX1 [7] = experiment: Evaluated in vivo for antineoplastic activity against MX-1 mammary carcinoma tumor xenograft in nude mice after administering intra peritoneally 3 injections at a dose of 200 mg/kg; format: functional, Homo sapiens; summary of the method: as §2
MX1 [8] = experiment: Evaluated in vivo for antineoplastic activity against MX-1 mammary carcinoma tumor xenograft in nude mice after administering intra peritoneally 3 injections at a dose of 400 mg/kg; format: functional, Homo sapiens; summary of the method: as §2
MX1 [9] = experiment: Evaluated in vivo for antineoplastic activity against MX-1 mammary carcinoma tumor xenograft in nude mice after administering intra peritoneally 3 injections at a dose of 100 mg/kg; format: functional, Homo sapiens; summary of the method: as §2
Malme-3M = experiment: Evaluated for the inhibitory concentration required to cause growth inhibition of MALME-3M melanoma cell line using the MTT Cytotoxicity Assay; format: functional, cell-based; settings: Homo sapiens; summary of the method: as §1
OVCAR-4 = experiment: Evaluated for the inhibitory concentration required to cause growth inhibition of OVCAR-4 ovarian cell line using the MTT Cytotoxicity Assay; format: functional, cell-based; settings: Homo sapiens; summary of the method: as §1
OVCAR-3 = experiment: Evaluated for the inhibitory concentration required to cause growth inhibition of OVCAR-3 ovarian cell line using the MTT Cytotoxicity Assay; format: functional, cell-based; settings: Homo sapiens; summary of the method: as §1
P388 [10] = experiment: Evaluated in vivo for antineoplastic activity against P388 murine leukemia tumor […] after administering intra peritoneal injection at a dose of 100 mg/kg.; format: functional, Mus musculus
Summary of the method: (§3)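 P388 leukemia-bearing mice, run through the NCI Developmental Therapeutics Program. Compound given ip once daily on 5 consecutive days. Activity read out as % T/C.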

P388 [11] = experiment: Evaluated in vivo for antineoplastic activity against P388 murine leukemia tumor […] after administering intra peritoneal injection at a dose of 200 mg/kg.; format: functional, Mus musculus; summary of the method: as §3
P388 [12] = experiment: Evaluated in vivo for antineoplastic activity against P388 murine leukemia tumor […] after administering intra peritoneal injection at a dose of 50 mg/kg.; format: functional, Mus musculus; summary of the method: as §3
HOS-TE85 = experiment: Evaluated for the inhibitory concentration required to cause growth inhibition of TE85Mer+ sarcoma cell line using the MTT Cytotoxicity Assay; format: functional, cell-based; settings: Homo sapiens; summary of the method: as §1
TE-671 = experiment: Evaluated for the inhibitory concentration required to cause growth inhibition of TE-671 cell line of central nervous system (CNS)using the MTT Cytotoxicity Assay; format: functional, cell-based; settings: Homo sapiens; summary of the method: as §1
WiDr = experiment: Evaluated for the inhibitory concentration required to cause growth inhibition of WiDR colon cell line using the MTT Cytotoxicity Assay; format: functional, cell-based; settings: Homo sapiens
Summary of the method: (§4)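 MTT cell-growth assay in human cell lines: cells harvested and seeded at 1000 cells/well in 96-well plates. Compound added after 24 h, then cultures incubated a further 6 days at 37 °C. Growth measured with and without agent.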

U-251 = experiment: Evaluated for the inhibitory concentration required to cause growth inhibition of U251 cell line of central nervous system (CNS) using the MTT Cytotoxicity Assay; format: functional, cell-based; settings: Homo sapiens; summary of the method: as §4
RPMI-7951 = experiment: Evaluated for the inhibitory concentration required to cause growth inhibition of RPMI7951 melanoma cell line using the MTT Cytotoxicity Assay; format: functional, cell-based; settings: Homo sapiens; summary of the method: as §1
SK-MEL-5 = experiment: Evaluated for the inhibitory concentration required to cause growth inhibition of SK-MEL-5 melanoma cell line using the MTT Cytotoxicity Assay; format: functional, cell-based; settings: Homo sapiens; summary of the method: as §1
[13] = Evaluated in vivo for antineoplastic activity against LOX melanoma amelanotic tumor xenograft in nude mice after administering intra peritoneally 3 injections at a dose of 200 mg/kg; format: functional, Homo sapiens; summary of the method: as §2
A549 = experiment: Evaluated for the inhibitory concentration required to cause growth inhibition of A549Rem- cell line of lung using the MTT Cytotoxicity Assay; format: functional, cell-based; settings: Homo sapiens; summary of the method: as §1
NCI-H522 (Homo sapiens) = experiment: Evaluated for the inhibitory concentration required to cause growth inhibition of H522 cell line of lung using the Microculture Tetrazolium (MTT) Cytotoxicity Assay
P388 [14] = experiment: Evaluated in vivo for antineoplastic activity against P388 murine leukemia tumor […] after administering intra peritoneal injection on each of 5 consecutive days at a dose of 30.0 mg/kg; format: functional, Mus musculus; summary of the method: as §3

Row | Compound | IC50 (A498) | IC50 (A-427) | IC50 (A704) | IC50 (A673) | IC50 (A 172) | IC50 (CCD 19Lu) | IC50 (DOD-1) | IC50 (NCI-H460) | IC50 (NCI-H358) | IC50 (NCI-H125) | IC50 (NCI-H322M) | IC50 (NCI-H23) | IC50 (LOX IMVI) | IC50 (MCF7) | IC50 [5] | IC50 (NCI/ADR-RES) | IC50 (Malme-3M) | IC50 (OVCAR-4) | IC50 (OVCAR-3) | IC50 (HOS-TE85) | further results
1 | CNC(=O)N(C)/N=N\CCCl | 20 µM | 18 µM | 35 µM | 35 µM | 27 µM | 60 µM | 21 µM | 60 µM | 60 µM | 45 µM | 37 µM | 18 µM | 10 µM | 14 µM | 47 µM | 17 µM | 28 µM | 20 µM | 20 µM | 26 µM | T/C [1]: 201%; T/C [2]: 309%; T/C [3]: 309%; T/C [4]: -66%; T/C [6]: -19%; T/C (MX1 [7]): 1%; T/C (MX1 [8]): -76%; T/C (MX1 [9]): 15%; T/C (P388 [10]): 196%; T/C (P388 [11]): 297%; T/C (P388 [12]): 175%; IC50 (TE-671): 55 µM; IC50 (WiDr): 14 µM; IC50 (U-251): 30 µM; IC50 (RPMI-7951): 18 µM; IC50 (SK-MEL-5): 13 µM; T/C [13]: 309%; IC50 (A549): 26 µM; IC50 (NCI-H522 (Homo sapiens)): 13 µM
2 | CCOC(=O)N(C)/N=N\CCCl | 16 µM | 11 µM | 18 µM | 20 µM | 18 µM | 45 µM | 20 µM | 50 µM | 50 µM | 30 µM | 14 µM | 16 µM | 2.4 µM | 16 µM | 46 µM | 17 µM | 15 µM | 26 µM | 26 µM | 26 µM | T/C (P388 [14]): 175%; IC50 (TE-671): 34 µM; IC50 (WiDr): 13 µM; IC50 (U-251): 8 µM; IC50 (RPMI-7951): 13 µM; IC50 (SK-MEL-5): 10 µM; IC50 (A549): 14 µM; IC50 (NCI-H522 (Homo sapiens)): 10 µM
